Data taken from ChEMBL document CHEMBL3526053, “Species-dependent uptake of glycylsarcosine but not oseltamivir in Pichia pastoris expressing the rat, mouse, and human intestinal peptide transporter PEPT1” (Drug Metab Dispos, 2012).

Legend:
Format in all cases: ADME
PEPT1 [1] = target: T1, PEPT1 (Mus musculus, UniProt Q9JIP7); experiment: Drug uptake in Pichia pastoris GS115 expressing mouse recombinant PEPT1 at 5 uM after 30s by dual-channel liquid scintillation counting analysis relative to vector control; conditions: read-out: FC
T1 sequence (Q9JIP7 whole entry): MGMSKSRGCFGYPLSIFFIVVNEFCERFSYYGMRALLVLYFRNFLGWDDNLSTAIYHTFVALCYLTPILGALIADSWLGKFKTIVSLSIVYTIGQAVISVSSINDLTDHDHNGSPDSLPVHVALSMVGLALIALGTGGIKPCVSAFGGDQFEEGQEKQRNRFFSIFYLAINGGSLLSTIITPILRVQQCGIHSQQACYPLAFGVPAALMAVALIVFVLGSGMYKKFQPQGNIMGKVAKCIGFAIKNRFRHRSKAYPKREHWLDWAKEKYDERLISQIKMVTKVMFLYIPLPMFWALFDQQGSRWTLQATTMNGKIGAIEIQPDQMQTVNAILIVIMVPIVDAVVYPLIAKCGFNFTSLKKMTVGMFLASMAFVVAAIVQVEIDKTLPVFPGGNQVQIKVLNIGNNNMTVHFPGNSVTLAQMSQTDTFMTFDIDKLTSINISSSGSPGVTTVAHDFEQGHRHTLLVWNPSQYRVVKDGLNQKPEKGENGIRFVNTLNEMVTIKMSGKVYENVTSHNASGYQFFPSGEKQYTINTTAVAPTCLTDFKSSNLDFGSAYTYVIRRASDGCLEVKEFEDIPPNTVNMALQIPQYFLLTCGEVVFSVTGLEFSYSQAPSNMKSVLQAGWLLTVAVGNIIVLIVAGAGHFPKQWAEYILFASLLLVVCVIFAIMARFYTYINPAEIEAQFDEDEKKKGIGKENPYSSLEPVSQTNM
Summary of the method: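 5.0 µM radiolabelled substrate uptake for 30 s at 24°C in pH 6.5 phosphate buffer by induced transformants. Radioactivity is counted by liquid scintillation and normalised to OD600. Results are compared with pPIC3.5K vector-alone cells. Mean ± SE (n=6).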

PEPT1 [2] = target: T2, PEPT1 (Homo sapiens, UniProt P46059); experiment: Drug uptake in Pichia pastoris GS115 expressing human recombinant PEPT1 at 5 uM after 30 mins by dual-channel liquid scintillation counting analysis relative to vector control; conditions: read-out: FC
T2 sequence (P46059 whole entry): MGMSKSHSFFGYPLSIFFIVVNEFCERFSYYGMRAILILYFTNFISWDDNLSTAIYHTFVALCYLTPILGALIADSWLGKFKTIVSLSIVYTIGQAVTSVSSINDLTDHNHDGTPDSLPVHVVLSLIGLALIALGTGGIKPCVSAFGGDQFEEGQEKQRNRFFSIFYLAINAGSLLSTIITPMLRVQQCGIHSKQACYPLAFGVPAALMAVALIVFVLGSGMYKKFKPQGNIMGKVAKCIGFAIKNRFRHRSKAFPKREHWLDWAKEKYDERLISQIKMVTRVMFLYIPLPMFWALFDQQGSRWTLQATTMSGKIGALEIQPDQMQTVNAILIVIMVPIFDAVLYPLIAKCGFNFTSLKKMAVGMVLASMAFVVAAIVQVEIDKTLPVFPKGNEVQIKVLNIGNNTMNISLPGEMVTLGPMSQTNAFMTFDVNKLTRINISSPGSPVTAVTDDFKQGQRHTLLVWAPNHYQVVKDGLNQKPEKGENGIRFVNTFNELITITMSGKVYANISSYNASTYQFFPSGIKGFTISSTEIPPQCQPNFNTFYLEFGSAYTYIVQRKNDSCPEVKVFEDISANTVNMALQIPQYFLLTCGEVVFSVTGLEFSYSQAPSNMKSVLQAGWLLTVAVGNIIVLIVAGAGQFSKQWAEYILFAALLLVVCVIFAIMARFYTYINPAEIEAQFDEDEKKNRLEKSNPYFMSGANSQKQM
Summary of the method: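 5.0 µM radiolabelled substrate ([3H]GlySar or [14C]oseltamivir) is incubated 30 min at 24°C with induced transformants in 100 mM potassium phosphate pH 6.5. Cell-associated radioactivity is counted by scintillation after standing 24 h and normalised to OD600. Results are compared with pPIC3.5K vector-alone cells. Mean ± SE (n=6).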

[3] = target: T3, Solute carrier family 15 member 1 (Rattus norvegicus, UniProt P51574); experiment: Drug uptake in Pichia pastoris GS115 expressing rat recombinant PEPT1 at 5 uM after 30s by dual-channel liquid scintillation counting analysis relative to control; conditions: 0.5 min
T3 sequence (P51574 whole entry): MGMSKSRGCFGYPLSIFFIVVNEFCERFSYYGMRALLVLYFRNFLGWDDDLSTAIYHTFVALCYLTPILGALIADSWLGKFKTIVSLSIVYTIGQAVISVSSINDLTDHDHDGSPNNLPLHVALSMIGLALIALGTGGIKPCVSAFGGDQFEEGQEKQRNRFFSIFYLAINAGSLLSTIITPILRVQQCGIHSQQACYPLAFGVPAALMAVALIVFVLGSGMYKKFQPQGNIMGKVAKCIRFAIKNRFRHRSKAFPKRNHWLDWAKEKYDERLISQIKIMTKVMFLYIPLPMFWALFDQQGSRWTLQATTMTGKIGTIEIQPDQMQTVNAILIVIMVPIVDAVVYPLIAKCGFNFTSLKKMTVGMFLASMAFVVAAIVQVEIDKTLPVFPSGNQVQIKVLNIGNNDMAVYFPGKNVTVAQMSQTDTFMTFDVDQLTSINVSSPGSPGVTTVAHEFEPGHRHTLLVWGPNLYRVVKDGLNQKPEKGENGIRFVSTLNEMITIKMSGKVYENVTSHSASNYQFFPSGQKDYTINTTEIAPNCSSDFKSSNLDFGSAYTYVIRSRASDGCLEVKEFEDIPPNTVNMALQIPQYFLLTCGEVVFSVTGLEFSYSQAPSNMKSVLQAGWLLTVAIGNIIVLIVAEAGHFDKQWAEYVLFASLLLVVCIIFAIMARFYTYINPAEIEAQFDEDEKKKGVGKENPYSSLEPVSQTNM
Summary of the method: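 Rat PEPT1 and vector-only (pPIC3.5K) GS115 yeast, methanol-induced 20-24 hr. Cells were washed and concentrated tenfold in 100 mM phosphate buffer pH 6.5. [3H]GlySar or [14C]oseltamivir final 5.0 µM, 24°C, 30 sec and 5 min. Nonspecific binding was measured at 0°C and zero time. Uptake is given as pmol/OD600 by scintillation counting. Mean ± SE, n=6.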

[4] = target: T4, Solute carrier family 15 member 1 (Homo sapiens, UniProt P46059); experiment: Activity at human recombinant PEPT1 expressed in Pichia pastoris GS115 assessed as non-saturable rate constant after 30s by dual-channel liquid scintillation counting analysis
T4 sequence (P46059 whole entry): T2 sequence (P46059 whole entry)
Summary of the method: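 [3H]GlySar concentration series 0.005-10 mM, 30-s uptake at 24°C in 100 mM potassium phosphate pH 6.5. Cells come from His+Mut+ GS115 transformants induced 20-24 h in methanol medium. Uptake is normalised to OD600. Data are fitted to Michaelis-Menten plus a first-order nonsaturable term (Kd), weighting unity. Parameters are mean ± SE (n=9).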

## [3H]C(C(=O)O)N(C)C(=O)CN (centres undefined)
PEPT1 [1]
  uptake ratio at 0.5 min, 5 µM: 61
PEPT1 [2]
  uptake ratio at 0.5 h, 5 µM: 30
[3]
  Drug uptake: 100%
[4]
  Kd: 2.21 uL/OD/min
